According to ChEMBL document CHEMBL1134539, “Significance of asymmetric sites in choosing siderophores as deferration agents” (J Med Chem, 2001):
Several values for one entry are separate records, joined by “and”; a condition that tells them apart may be missing. Equal values may be shown once.

Experiments:
[1] = Iron clearance was stimulated by the compound was expressed as % distribution of excreted Fe in urine by subcutaneous dose of 150 umol/kg; type: ADME; conditions: in vivo, sc
Summary of the method: (§1)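 Non-iron-overloaded, bile duct-cannulated male Sprague–Dawley rats (about 400 g), housed in metabolic cages with free access to water. Single sc injection at 150 µmol/kg. Bile was collected at 3-h intervals for 48 h and urine every 24 h. Excreted iron was apportioned between bile and urine.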

[2] = Iron clearance was stimulated by the compound was expressed as % distribution of excreted Fe in bile by subcutaneous dose of 150 umol/kg; type: ADME; conditions: in vivo, sc; summary of the method: as §1
Rattus norvegicus = experiment: Iron clearance was stimulated by the compound was expressed as % efficiency by subcutaneous dose of 150 umol/kg; type: functional
Summary of the method: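 Bile duct-cannulated, non-iron-overloaded male Sprague–Dawley rats (about 400 g) were kept in metabolic cages and given one sc dose of 150 µmol/kg. Bile was collected every 3 h and urine every 24 h over 48 h. Efficiency is the excreted iron minus that of control animals, divided by the theoretical iron excretion from dose and coordination chemistry.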

Paracoccus denitrificans [3] = experiment: Michaelis-Menten constant for accumulation of [55Fe]-labeled high-affinity component complexes by Paracoccus denitrificans; type: functional, organism-based
Summary of the method: (§2)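 Late log-phase P. denitrificans (ATCC 17741), grown in defined low-iron medium with 0.5 μM Fe(III), washed and resuspended in transport buffer to OD660 1.00. Suspensions were preincubated 15 min at 30 °C with shaking before [55Fe] ferric chelate was added at 0.1–5.0 μM. Samples were taken every 20 s for 2 min, stopped in chilled buffer, filtered, rinsed and scintillation counted. Initial rates were expressed per mg protein, and Km and Vmax were taken from Lineweaver–Burk fits.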

Paracoccus denitrificans [4] = experiment: Michaelis-Menten constant for accumulation of [55Fe]-labeled low-affinity component complexes by Paracoccus denitrificans; type: functional, organism-based; summary of the method: as §2
Paracoccus denitrificans [5] = experiment: Maximum velocity of accumulation of [55Fe]-labeled low-affinity component complexes by Paracoccus denitrificans; type: functional, organism-based; design: unit not given here; summary of the method: as §2
Paracoccus denitrificans [6] = experiment: Maximum velocity of accumulation of [55Fe]-labeled high-affinity component complexes by Paracoccus denitrificans; type: functional, organism-based; design: unit not given here; summary of the method: as §2

Row | Km (Paracoccus denitrificans [3]) | SMILES | Distribution of excreted Fe [1] | Distribution of excreted Fe [2] | Efficiency (Rattus norvegicus) | Km (Paracoccus denitrificans [4]) | Vmax (Paracoccus denitrificans [5]) | Vmax (Paracoccus denitrificans [6])
1 | 0.11 µM | C[C@H]1OC(c2cccc(O)c2O)=N[C@@H]1C(=O)N(CCCCNC(=O)c1cccc(O)c1O)CCCNC(=O)c1cccc(O)c1O |  |  |  | 0.55 µM and 0.53 µM | 245 and 247 | 157 and 153
2 |  | C[C@@H]1OC(c2cccc(O)c2O)=N[C@H]1C(=O)N(CCCNC(=O)c1cccc(O)c1O)CCCNC(=O)c1cccc(O)c1O | 9.2% | 90.8% | 16% | 3.5 µM | 96 | 
3 | 0.17 µM | C[C@H]1OC(c2cccc(O)c2O)=N[C@@H]1C(=O)N(CCCCNC(=O)c1cccc(O)c1O)CCCCNC(=O)c1cccc(O)c1O |  |  |  | 1 µM | 229 | 138

Row | SMILES | Km (Paracoccus denitrificans [3]) | Distribution of excreted Fe [1] | Distribution of excreted Fe [2] | Efficiency (Rattus norvegicus) | Km (Paracoccus denitrificans [4]) | Vmax (Paracoccus denitrificans [5]) | Vmax (Paracoccus denitrificans [6])
4 | C[C@H]1OC(c2cccc(O)c2O)=NC1C(=O)N(CCCNC(=O)c1cccc(O)c1O)CCCNC(=O)c1cccc(O)c1O (stereo not given in full) | 0.23 µM | 15.4% | 84.6% | 13.8% | 2.2 µM | 413 | 129
